# Calls of active or inactive are those of the source. No cut-off for these calls is given here.
# Assays:
# [1] = target: T1, Lysine-specific demethylase 6B (Homo sapiens, UniProt O15054); test: Inhibition of recombinant human JMJD3 expressed in baculovirus infected Sf9 cells at 25 uM using biotinylated histone H3 peptide as substrate incubated for 15 mins followed by substrate addition and measured after 60 mins by AlphaScreen assay relative to control
# Method in brief: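 JMJD3 demethylase activity measured by AlphaScreen with compound at 25 μM; means ± SEM, n = 3.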
# [2] = target: T1, Lysine-specific demethylase 6B; test: Inhibition of recombinant human JMJD3 expressed in baculovirus infected Sf9 cells using biotinylated histone H3 peptide as substrate incubated for 15 mins followed by substrate addition and measured after 60 mins by AlphaScreen assay
# [3] = target: Lysine-specific demethylase 6A (Homo sapiens, UniProt O15550); test: Inhibition of UTX (unknown origin) using histone H3 peptide as substrate incubated for 30 mins followed by substrate addition by AlphaScreen assay
# Lysine-specific demethylase 6A, sequence (O15550 whole entry): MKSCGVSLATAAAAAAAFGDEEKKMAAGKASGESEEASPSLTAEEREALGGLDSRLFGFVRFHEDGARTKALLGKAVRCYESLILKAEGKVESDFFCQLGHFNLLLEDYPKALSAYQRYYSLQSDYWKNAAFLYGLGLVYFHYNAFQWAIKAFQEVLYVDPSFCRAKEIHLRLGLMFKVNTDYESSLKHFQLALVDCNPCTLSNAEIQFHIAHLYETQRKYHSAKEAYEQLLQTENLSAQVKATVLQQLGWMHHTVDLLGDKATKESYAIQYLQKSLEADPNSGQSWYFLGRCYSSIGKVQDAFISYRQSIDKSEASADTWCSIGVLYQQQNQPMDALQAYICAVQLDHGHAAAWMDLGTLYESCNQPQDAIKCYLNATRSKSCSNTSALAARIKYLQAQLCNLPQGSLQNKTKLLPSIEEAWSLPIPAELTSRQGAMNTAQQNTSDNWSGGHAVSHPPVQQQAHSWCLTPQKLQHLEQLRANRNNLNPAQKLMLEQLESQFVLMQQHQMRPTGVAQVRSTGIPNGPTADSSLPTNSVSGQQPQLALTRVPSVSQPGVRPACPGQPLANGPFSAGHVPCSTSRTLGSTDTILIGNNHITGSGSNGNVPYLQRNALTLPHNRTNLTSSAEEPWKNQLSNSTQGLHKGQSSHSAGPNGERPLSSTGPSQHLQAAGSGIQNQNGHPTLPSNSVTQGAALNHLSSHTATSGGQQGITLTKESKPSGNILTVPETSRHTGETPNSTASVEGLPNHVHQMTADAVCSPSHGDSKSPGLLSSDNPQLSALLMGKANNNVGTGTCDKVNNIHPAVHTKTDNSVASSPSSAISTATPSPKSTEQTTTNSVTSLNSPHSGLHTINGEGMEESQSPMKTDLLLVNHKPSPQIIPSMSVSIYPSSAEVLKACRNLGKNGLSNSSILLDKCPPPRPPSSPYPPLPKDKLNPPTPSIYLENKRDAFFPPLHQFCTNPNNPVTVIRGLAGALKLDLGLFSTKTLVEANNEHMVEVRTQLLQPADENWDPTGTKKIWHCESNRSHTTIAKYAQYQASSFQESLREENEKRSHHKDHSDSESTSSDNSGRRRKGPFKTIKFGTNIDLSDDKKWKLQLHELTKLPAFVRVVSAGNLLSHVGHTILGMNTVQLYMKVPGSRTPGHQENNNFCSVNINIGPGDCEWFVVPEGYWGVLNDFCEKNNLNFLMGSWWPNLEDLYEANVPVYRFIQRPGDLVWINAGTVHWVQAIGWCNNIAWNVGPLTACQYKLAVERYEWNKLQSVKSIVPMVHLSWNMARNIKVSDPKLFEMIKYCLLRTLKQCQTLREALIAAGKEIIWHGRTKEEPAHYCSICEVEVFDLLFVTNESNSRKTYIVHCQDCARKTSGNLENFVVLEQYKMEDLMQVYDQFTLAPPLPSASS
# [4] = Apparent permeability of the compound in pH 7.4 phosphate buffer solution at 0.5 mM incubated for 24 hrs under gentle shaking condition by HPLC-UV detector based PAMPA assay; type: ADME
# Method in brief: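 Parallel artificial membrane permeability assay (PAMPA); apparent permeability (Papp) reported in cm/s.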
# A-375 [5] = test: Antiproliferative activity against human A375 cells incubated for 24 hrs by propidium iodide staining based flow cytometric analysis; details: A-375, 24 h
# A-375 [6] = test: Cell cycle arrest in human A375 cells assessed as accumulation at G1 phase at 20 uM incubated for 24 hrs by propidium iodide staining-based flow cytometry (reference value: 59.63%); type: functional
# Method in brief: (§1)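 A375 melanoma cells exposed to compound at 1, 5, 10, 20, 40, 80 or 100 μM for 24 h. Cells were collected, fixed in iced 70% ethanol for 2 h and stained with propidium iodide. Cell-cycle distribution was read by flow cytometry, n = 3. […]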
# A-375 [7] = test: Cell cycle arrest in human A375 cells assessed as accumulation at G1 phase at 40 uM incubated for 24 hrs by propidium iodide staining-based flow cytometry (reference value: 59.63%); type: functional; method in brief: as §1
# A-375 [8] = test: Cell cycle arrest in human A375 cells assessed as accumulation at G1 phase at 80 uM incubated for 24 hrs by propidium iodide staining-based flow cytometry (reference value: 59.63%); type: functional; method in brief: as §1
# A-375 [9] = test: Cell cycle arrest in human A375 cells assessed as accumulation at G1 phase at 100 uM incubated for 24 hrs by propidium iodide staining-based flow cytometry (reference value: 59.63%); type: functional; method in brief: as §1
# A-375 [10] = test: Cell cycle arrest in human A375 cells assessed as accumulation at S phase at 20 uM incubated for 24 hrs by propidium iodide staining-based flow cytometry (reference value: 29.56%); type: functional; method in brief: as §1
# A-375 [11] = test: Cell cycle arrest in human A375 cells assessed as accumulation at S phase at 40 uM incubated for 24 hrs by propidium iodide staining-based flow cytometry (reference value: 29.56%); type: functional; method in brief: as §1
# A-375 [12] = test: Cell cycle arrest in human A375 cells assessed as accumulation at S phase at 80 uM incubated for 24 hrs by propidium iodide staining-based flow cytometry (reference value: 29.56%); type: functional; method in brief: as §1
# A-375 [13] = test: Cell cycle arrest in human A375 cells assessed as accumulation at S phase at 100 uM incubated for 24 hrs by propidium iodide staining-based flow cytometry (reference value: 29.56%); type: functional; method in brief: as §1
# A-375 [14] = test: Cell cycle arrest in human A375 cells assessed as accumulation at G2/M phase at 20 uM incubated for 24 hrs by propidium iodide staining-based flow cytometry (reference value: 10.81%); type: functional; method in brief: as §1
# A-375 [15] = test: Cell cycle arrest in human A375 cells assessed as accumulation at G2/M phase at 40 uM incubated for 24 hrs by propidium iodide staining-based flow cytometry (reference value: 10.81%); type: functional; method in brief: as §1
# A-375 [16] = test: Cell cycle arrest in human A375 cells assessed as accumulation at G2/M phase at 80 uM incubated for 24 hrs by propidium iodide staining-based flow cytometry (reference value: 10.81%); type: functional; method in brief: as §1
# A-375 [17] = test: Cell cycle arrest in human A375 cells assessed as accumulation at G2/M phase at 100 uM incubated for 24 hrs by propidium iodide staining-based flow cytometry (reference value: 10.81%); type: functional; method in brief: as §1
# [18] = target: T1, Lysine-specific demethylase 6B; test: Inhibition of JMJD3 in human A375 cells assessed as reduction in decrease of the H3K27me2 level at 100 uM incubated for 24 hrs by Western blot analysis; type: cell-based
# Method in brief: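 A375 melanoma cells treated with 100 μM compound for 4 and 24 h, then lysed and run on SDS-PAGE. Western blot on nitrocellulose was probed with anti-H3K27me2 antibody.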
# T1 sequence (O15054 whole entry): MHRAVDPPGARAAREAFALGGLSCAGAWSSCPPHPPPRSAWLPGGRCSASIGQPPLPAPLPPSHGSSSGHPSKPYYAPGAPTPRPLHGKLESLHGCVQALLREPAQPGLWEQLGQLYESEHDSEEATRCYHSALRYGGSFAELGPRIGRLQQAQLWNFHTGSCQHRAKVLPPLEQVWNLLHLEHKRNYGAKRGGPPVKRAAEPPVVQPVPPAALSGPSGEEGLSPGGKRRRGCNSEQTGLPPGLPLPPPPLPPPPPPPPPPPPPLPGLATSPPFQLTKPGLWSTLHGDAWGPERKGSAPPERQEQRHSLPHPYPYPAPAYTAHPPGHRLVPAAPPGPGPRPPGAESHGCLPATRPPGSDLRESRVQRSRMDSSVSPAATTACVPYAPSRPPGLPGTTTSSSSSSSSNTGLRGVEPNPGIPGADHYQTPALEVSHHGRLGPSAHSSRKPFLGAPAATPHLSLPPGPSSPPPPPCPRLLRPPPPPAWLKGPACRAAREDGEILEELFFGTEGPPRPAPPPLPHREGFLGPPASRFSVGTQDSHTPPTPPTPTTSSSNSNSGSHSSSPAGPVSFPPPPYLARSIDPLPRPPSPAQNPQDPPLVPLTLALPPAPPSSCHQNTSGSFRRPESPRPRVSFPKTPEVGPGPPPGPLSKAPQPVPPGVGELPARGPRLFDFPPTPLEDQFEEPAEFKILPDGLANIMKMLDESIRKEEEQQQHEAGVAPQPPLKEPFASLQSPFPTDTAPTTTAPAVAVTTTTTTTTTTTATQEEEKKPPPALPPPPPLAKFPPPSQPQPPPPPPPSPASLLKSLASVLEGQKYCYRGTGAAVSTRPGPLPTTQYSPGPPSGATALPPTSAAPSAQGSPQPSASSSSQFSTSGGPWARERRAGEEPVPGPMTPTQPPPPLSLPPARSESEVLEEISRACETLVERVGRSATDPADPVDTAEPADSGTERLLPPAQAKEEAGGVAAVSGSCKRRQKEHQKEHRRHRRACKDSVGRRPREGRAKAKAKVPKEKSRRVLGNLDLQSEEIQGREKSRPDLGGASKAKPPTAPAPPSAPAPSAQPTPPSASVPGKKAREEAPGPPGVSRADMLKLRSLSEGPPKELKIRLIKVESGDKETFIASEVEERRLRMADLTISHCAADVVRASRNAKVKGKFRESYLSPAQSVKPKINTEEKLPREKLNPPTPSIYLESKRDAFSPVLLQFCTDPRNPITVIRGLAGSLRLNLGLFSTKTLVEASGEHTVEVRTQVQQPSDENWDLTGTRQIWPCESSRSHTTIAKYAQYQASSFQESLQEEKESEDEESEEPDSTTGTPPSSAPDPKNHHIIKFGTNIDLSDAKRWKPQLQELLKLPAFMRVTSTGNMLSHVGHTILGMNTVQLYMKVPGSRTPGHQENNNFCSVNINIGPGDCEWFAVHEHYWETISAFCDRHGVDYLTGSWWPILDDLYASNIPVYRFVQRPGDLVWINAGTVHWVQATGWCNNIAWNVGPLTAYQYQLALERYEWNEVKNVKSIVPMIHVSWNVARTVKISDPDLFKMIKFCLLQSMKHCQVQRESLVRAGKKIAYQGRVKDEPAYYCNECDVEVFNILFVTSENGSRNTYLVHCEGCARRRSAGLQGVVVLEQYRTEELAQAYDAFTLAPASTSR
structure (smiles),measurement,setting,value
Oc1c(F)cc(F)cc1-c1nc2ccccc2o1,inhibition,[1],20%
O=C(O)c1ccc(O)c(-c2nc3ccccc3o2)c1,inhibition,[1],27%
COc1cc2c(cc1-c1nc3ccccc3o1)OCO2,inhibition,[1],inactive
Oc1ccccc1-c1nc2ccccc2s1,inhibition,[1],inactive
Oc1ccccc1-c1nc2ccccc2o1,inhibition,[1],40%
Oc1ccc(O)c(-c2nc3ccccc3o2)c1,inhibition,[1],90%
same,IC50,[2],1.2 µM
same,IC50,[3],25.7 µM
same,"Papp at 24 h, 500 µM",[4],0.912 ×10⁻⁶ cm/s
same,IC50,A-375 [5],24.7 µM
same,Activity,A-375 [6],51.31%
same,Activity,A-375 [7],24.14%
same,Activity,A-375 [8],21.92%
same,Activity,A-375 [9],16.62%
same,Activity,A-375 [10],47.57%
same,Activity,A-375 [11],61.05%
same,Activity,A-375 [12],67.12%
same,Activity,A-375 [13],73.38%
same,Activity,A-375 [14],1.12%
same,Activity,A-375 [15],14.81%
same,Activity,A-375 [16],10.96%
same,Activity,A-375 [17],10%
same,inhibition,[18],Active

# Reference: ChEMBL document CHEMBL4433220, “Identification of the 2-Benzoxazol-2-yl-phenol Scaffold as New Hit for JMJD3 Inhibition” (ACS Med Chem Lett, 2019)
